For one data set, the target named is Substance-P receptor (Homo sapiens, UniProt P25103). Kind of data set: Displacement of [125I]-labeled SP from human Tachykinin receptor 1 expressed in CHO cells. It is filed as cell-based. An outline of the steps:
(§1)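 Human receptor expressed in CHO cells; values are given as mean with SD from 3 determinations unless otherwise stated.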

For a further data set, the system named is Cavia porcellus. Kind of data set: SP-induced dermal inflammation assay in guinea pig after peroral administration followed by SP challenge id after 1 hr. It is filed as functional. The conditions noted are these: oral, read-out: ID50 (the source's name). An outline of the steps: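 Guinea pigs received antagonist orally, then an intradermal substance P challenge 1 h later. Read-out was SP-induced plasma extravasation in skin. Dose–response data used 5–12 animals per data point.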

Data set [1] can be described thus: Physicochemical property was determined. It is filed as ADME.
The target in the next data set is T1, Neuromedin-K receptor (Homo sapiens, UniProt P29371).
T1 sequence (P29371 whole entry): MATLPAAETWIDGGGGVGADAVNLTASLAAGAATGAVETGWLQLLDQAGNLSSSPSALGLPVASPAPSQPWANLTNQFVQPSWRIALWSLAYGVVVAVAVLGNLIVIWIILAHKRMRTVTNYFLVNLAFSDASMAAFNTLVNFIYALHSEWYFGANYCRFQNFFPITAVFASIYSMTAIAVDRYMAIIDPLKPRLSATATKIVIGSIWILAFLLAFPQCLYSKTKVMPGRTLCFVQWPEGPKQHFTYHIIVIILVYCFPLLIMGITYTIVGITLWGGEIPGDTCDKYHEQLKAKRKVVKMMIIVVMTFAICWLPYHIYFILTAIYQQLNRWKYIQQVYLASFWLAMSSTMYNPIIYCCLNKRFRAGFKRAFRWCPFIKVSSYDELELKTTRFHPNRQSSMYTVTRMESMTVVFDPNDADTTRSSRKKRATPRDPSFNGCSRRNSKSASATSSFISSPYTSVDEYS
The data set is described as follows: Displacement of [125I]-labeled SP from the human Tachykinin receptor 3 expressed in CHO cells. It is filed as cell-based. The method in brief: as §1

Data set [2] in a line: Inhibition of [3H]diltiazem binding to L-type [Ca2+] channel in rabbit skeletal muscle. It is filed as tissue-based, Oryctolagus cuniculus, Muscle tissue.
In a further data set the target is T2, Substance-K receptor (Homo sapiens, UniProt P21452).
T2 sequence (P21452 whole entry): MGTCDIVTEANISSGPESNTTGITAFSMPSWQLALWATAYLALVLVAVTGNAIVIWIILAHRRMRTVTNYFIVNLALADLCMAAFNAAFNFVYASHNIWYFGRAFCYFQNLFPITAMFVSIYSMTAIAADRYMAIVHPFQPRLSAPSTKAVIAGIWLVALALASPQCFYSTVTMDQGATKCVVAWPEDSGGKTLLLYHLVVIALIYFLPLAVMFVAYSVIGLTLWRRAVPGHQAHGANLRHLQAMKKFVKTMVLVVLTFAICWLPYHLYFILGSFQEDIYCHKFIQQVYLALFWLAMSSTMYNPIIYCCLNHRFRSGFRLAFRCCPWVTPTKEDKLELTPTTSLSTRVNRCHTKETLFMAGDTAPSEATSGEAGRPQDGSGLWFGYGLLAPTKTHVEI
The data set is described as follows: Displacement of [125I]-labeled SP from the human Tachykinin receptor 2 expressed in CHO cells. It is filed as cell-based. An outline of the steps:
as §1
For orientation: In a radioligand displacement assay an active substance lowers the binding of a labelled ligand.

Data set [3] can be described thus: Physicochemical property pKa of piperdine amine was determined.
A short description of data set [4]: Physicochemical property pKa of benzyl amine was determined.

For twelve compounds, IC50, ED50 and pKa results are on record in ChEMBL document CHEMBL1129558, “2(S)-((3,5-bis(trifluoromethyl)benzyl)-oxy)-3(S)-phenyl-4- ((3-oxo-1,2,4-triazol-5-yl)methyl)morpholine (1): a potent, orally active, morpholine-based human neurokinin-1 receptor antagonist” (J Med Chem, 1996).

Bounds are passed on as bounds.

Sequence of Substance-P receptor (P25103 whole entry): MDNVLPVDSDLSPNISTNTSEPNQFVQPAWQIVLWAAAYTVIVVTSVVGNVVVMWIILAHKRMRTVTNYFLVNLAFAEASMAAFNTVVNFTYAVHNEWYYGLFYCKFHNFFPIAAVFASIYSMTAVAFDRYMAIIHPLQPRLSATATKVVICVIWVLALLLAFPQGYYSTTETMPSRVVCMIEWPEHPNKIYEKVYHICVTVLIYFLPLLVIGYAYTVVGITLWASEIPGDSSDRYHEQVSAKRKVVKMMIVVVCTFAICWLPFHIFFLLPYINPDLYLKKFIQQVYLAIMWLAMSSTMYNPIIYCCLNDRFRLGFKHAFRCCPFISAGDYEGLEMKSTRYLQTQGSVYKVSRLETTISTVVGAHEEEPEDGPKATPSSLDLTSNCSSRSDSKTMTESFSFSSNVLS

By IC50 is commonly meant the point on the concentration scale where inhibition reaches its midpoint. Low values mean greater potency, high ones weaker potency. Consider `COC(=O)CN1CCO[C@H](OCc2cc(C(F)(F)F)cc(C(F)(F)F)c2)[C@@H]1c1ccccc1`, for which the IC50 at Substance-P receptor stood at 1.6 nM. On the same count and under the same terms, with `FC(F)(F)c1cc(CO[C@H]2OCCN(Cn3cncn3)[C@H]2c2ccccc2)cc(C(F)(F)F)c1` the figure was 0.13 nM. Take `NC(=O)CN1CCO[C@H](OCc2cc(C(F)(F)F)cc(C(F)(F)F)c2)[C@@H]1c1ccccc1`: the half-inhibitory concentration (IC50) at Substance-P receptor came out at 1.1 nM. Same read-out and setting: with `O=C(O)CN1CCO[C@H](OCc2cc(C(F)(F)F)cc(C(F)(F)F)c2)[C@@H]1c1ccccc1` the figure was 66 nM. As a reminder, the pKa is the pH at which an ionisable group is half protonated. Lower therefore signals a stronger acid or weaker base. As for `O=c1[nH]nc(CN2CCO[C@H](OCc3cc(C(F)(F)F)cc(C(F)(F)F)c3)[C@@H]2c2ccccc2)[nH]1`, the ED50 in the data set on Cavia porcellus was 0.009 mg/kg. The pKa in data set [1] was less than 3. The IC50 was 0.09 nM on Substance-P receptor, 150 nM at Neuromedin-K receptor, 11000 nM in data set [2] and 7000 nM on Substance-K receptor. Take `FC(F)(F)c1cc(CO[C@@H]2OCCN[C@H]2c2ccccc2)cc(C(F)(F)F)c1` (stereo in doubt; 12): the concentration for half-maximal inhibition (IC50) at Substance-P receptor was 376 nM. As to `FC(F)(F)c1cc(CO[C@H]2OCCN[C@@H]2c2ccccc2)cc(C(F)(F)F)c1` (stereo in doubt; 13), on Substance-P receptor, the IC50 stood at 287 nM. Still for that read-out and setting: in the case of `FC(F)(F)c1cc(CO[C@@H]2OCCN[C@@H]2c2ccccc2)cc(C(F)(F)F)c1` (stereo in doubt; 14) it was 59 nM. On to `FC(F)(F)c1cc(CO[C@H]2OCCN[C@@H]2c2ccccc2)cc(C(F)(F)F)c1` (stereo in doubt; 20), for which the IC50 at Substance-P receptor came out at 21 nM. In the case of `FC(F)(F)c1cc(CO[C@@H]2OCCN[C@@H]2c2ccccc2)cc(C(F)(F)F)c1` (stereo in doubt; 21), the 50% inhibitory concentration (IC50) on Substance-P receptor turned out to be 116 nM. Consider `FC(F)(F)c1cc(CO[C@@H]2OCCN[C@H]2c2ccccc2)cc(C(F)(F)F)c1` (stereo in doubt; 22), for which the IC50 on Substance-P receptor came to 19 nM. With `COc1ccccc1CN[C@H]1CCCN[C@H]1c1ccccc1` [CP-99994], in the data set on Cavia porcellus, the ED50 turned out to be 1.6 mg/kg. Also, the pKa in data set [3] came to 8.7; in data set [4], 4. The same compound registered a half-maximal inhibitory concentration (IC50) in data set [2] of 4000 nM.
